Measured values taken from ChEMBL document CHEMBL3758106, “Antitumor Activity of Americanin A Isolated from the Seeds of Phytolacca americana by Regulating the ATM/ATR Signaling Pathway and the Skp2-p27 Axis in Human Colon Cancer Cells” (J Nat Prod, 2015).
pIC50: −log10 of the molar value. Each block holds one compound with its values, some of them ahead of it.

How the values were obtained:
[1] = system: HCT-116; test: Induction of apoptosis in human HCT116 cells assessed as late apoptotic cells at 1 mM after 48 hrs by annexin V-FITC/propidium iodide staining-based flow cytometric analysis (reference value: 7.2%); assay type: functional
[2] = system: HCT-116; test: Induction of reactive oxygen species in human HCT116 cells at 1 mM after 48 hrs by DCFH-DA staining-based flow cytometric analysis (reference value: 5.1%); assay type: functional
Method in brief: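 HCT116 cells seeded overnight, then exposed to test compounds, alone or with NAC, for 48 h in complete medium. Loaded with 20 μM DCFH-DA for 30 min; intracellular ROS in 20 000 cells per group read by flow cytometry as histograms.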

[3] = system: HCT-116; test: Induction of apoptosis in human HCT116 cells assessed as dead cells at 1 mM after 48 hrs by annexin V-FITC/propidium iodide staining-based flow cytometric analysis (reference value: 4.2%); assay type: functional
[4] = system: HCT-116; test: Induction of apoptosis in human HCT116 cells assessed as early apoptotic cells at 1 mM after 48 hrs by annexin V-FITC/propidium iodide staining-based flow cytometric analysis (reference value: 1.1%); assay type: functional
[5] = system: HCT-116; test: Induction of apoptosis in human HCT116 cells assessed as viable cells at 1 mM after 48 hrs by annexin V-FITC/propidium iodide staining-based flow cytometric analysis (reference value: 87.4%); assay type: functional; settings: HCT-116, 48 h, read-out: Activity
[6] = Antiproliferative activity against human HCT116 cells after 24 to 72 hrs by SRB assay; assay type: functional, cell-based; settings: HCT-116
Method in brief: (§1)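 Cells grown in 96-well plates (RPMI 1640; MRC-5 in MEM, 10% FBS, antibiotics) with compound […]; fixed in 10% TCA 30 min at 4 °C, stained 0.4% SRB in 1% acetic acid 1 h, dye dissolved in 10 mM Tris pH 10.0, A515 read; viability as % of solvent control, IC50 by nonlinear regression; mean of three independent experiments.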

[7] = Antiproliferative activity against p53-null human HCT116 cells assessed as cell viability after 72 hrs by SRB assay; assay type: functional, cell-based; settings: HCT-116, 72 h
Method in brief: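 p53 wild-type and p53-null HCT116 cells in 96-well plates treated 72 h; SRB assay (TCA fix, SRB stain, Tris pH 10.0 solubilisation, A515); viability vs solvent control, IC50 by nonlinear regression.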

[8] = Antiproliferative activity against human HCT116 cells assessed as cell viability after 72 hrs by SRB assay; assay type: functional, cell-based; settings: HCT-116, 72 h
Method in brief: (§2)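 HCT116 cells in 96-well plates exposed 24, 48 or 72 h; TCA fixation, 0.4% SRB staining, dye solubilised in 10 mM Tris pH 10.0, absorbance at 515 nm; viability relative to solvent-treated control.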

[9] = system: MRC5; test: Cytotoxicity against human MRC5 cells after 24 to 72 hrs by SRB assay; assay type: cell-based; method in brief: as §1
[10] = system: A549; test: Antiproliferative activity against human A549 cells after 24 to 72 hrs by SRB assay; assay type: functional, cell-based; method in brief: as §1
[11] = system: CAKI-1; test: Antiproliferative activity against human CAKI-1 cells after 24 to 72 hrs by SRB assay; assay type: functional, cell-based; method in brief: as §1
[12] = Antiproliferative activity against human HCT116 cells assessed as cell viability after 24 hrs by SRB assay; assay type: functional, cell-based; settings: HCT-116, 24 h; method in brief: as §2
[13] = system: K562; test: Antiproliferative activity against human K562 cells after 24 to 72 hrs by SRB assay; assay type: functional, cell-based; method in brief: as §1
[14] = Antiproliferative activity against human HCT116 cells assessed as cell viability after 48 hrs by SRB assay; assay type: functional, cell-based; settings: HCT-116, 48 h; method in brief: as §2
[15] = Antitumor activity against human HCT116 cells xenografted in nude mouse assessed as tumor growth inhibition at 10 mg/kg, ip administered once per week measured on day 41; assay type: functional; settings: HCT-116, ip, 984 h, read-out: TGI
Method in brief: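 Nude mice given 2 × 10^6 HCT116 cells subcutaneously in flank; at ~120 mm3 randomised, six per group; ip dosing in 200 μL, test agent 5 or 10 mg/kg three times weekly, irinotecan 10 mg/kg once weekly; tumour volume measured twice weekly to day 41; body weight tracked for toxicity.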

[16] = Antiproliferative activity against human HCT15 cells after 24 to 72 hrs by SRB assay; assay type: functional, cell-based; settings: HCT-15; method in brief: as §1
[17] = system: RKO; test: Antiproliferative activity against human RKO cells after 24 to 72 hrs by SRB assay; assay type: functional, cell-based; method in brief: as §1
[18] = system: SW480; test: Antiproliferative activity against human SW480 cells after 24 to 72 hrs by SRB assay; assay type: functional, cell-based; method in brief: as §1

SMILES: CC(=O)N[C@@H](CS)C(=O)O [ACETYLCYSTEINE]
- Activity [1]: 8.5%
- Activity [2]: 6%
- Activity [3]: 4.9%
- Activity [4]: 1.1%
- viability at 1000 µM [5]: 85.6%

SMILES: COc1ccc([C@@H]2Oc3ccc(/C=C/C=O)cc3O[C@H]2COC(C)=O)cc1OC
- pIC50 [6]: 5.25

SMILES: O=C/C=C/c1ccc2c(c1)O[C@@H](CO)[C@H](c1ccc3c(c1)O[C@@H](CO)[C@H](c1ccc(O)c(O)c1)O3)O2
- pIC50 [6]: 4.96

- pIC50 [10]: 6.10
- pIC50 [13]: 5.17
SMILES: COc1cc([C@@H]2c3cc4c(cc3[C@@H](O[C@@H]3O[C@@H]5CO[C@@H](C)O[C@H]5[C@H](O)[C@H]3O)[C@H]3COC(=O)[C@H]23)OCO4)cc(OC)c1O [ETOPOSIDE]
- pIC50 [7]: 5.51
- pIC50 [8]: 6.52
- pIC50 [6]: 5.48
- pIC50 [9]: < 4.70
- pIC50 [11]: 5.96
- pIC50 [12]: < 4.70
- pIC50 [14]: 5.64

SMILES: COc1ccc([C@@H]2Oc3ccc(/C=C/C=O)cc3O[C@H]2CO)cc1OC
- pIC50 [6]: 5.40

- pIC50 [18]: 4.91
SMILES: CCc1c2c(nc3ccc(OC(=O)N4CCC(N5CCCCC5)CC4)cc13)-c1cc3c(c(=O)n1C2)COC(=O)[C@]3(O)CC [IRINOTECAN]
- pIC50 [6]: 5.70
- inhibition in vivo at 10 mg/kg [15]: 68.6%
- pIC50 [16]: 5.07
- pIC50 [17]: 5.21

SMILES: CC(=O)/C=C/C=C/c1ccc2c(c1)O[C@@H](CO)[C@H](c1ccc(O)c(O)c1)O2
- pIC50 [6]: < 4.00

SMILES: COc1ccc([C@@H]2Oc3ccc(C=O)cc3O[C@H]2CO)cc1OC
- pIC50 [6]: < 4.00

SMILES: O=C/C=C/c1ccc2c(c1)[C@@H](CO)[C@H](c1ccc(O)c(O)c1)O2
- pIC50 [6]: 4.98
